Measurements taken from ChEMBL document CHEMBL4229395, “Photoactivated 2,3-distyrylindoles kill multi-drug resistant bacteria” (Bioorg Med Chem Lett, 2018).
The source made the active and inactive calls. No cut-off for these calls is given here.

Legend:
Staphylococcus aureus [1] = assay: Bactericidal activity against methicillin-resistant Staphylococcus aureus ATCC BAA-44 at 5 uM irradiated with white light for 2 mins and measured after overnight incubation by drip-streak plate method; type: functional, organism-based
Procedure, shortened: (§1)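 MRSA ATCC BAA-44 cells incubated with a range of compound concentrations, then irradiated for 2 min with a white-light lamp or kept in the dark. Colonies were counted at the dilution giving 30–300 colonies. Each experiment had 3 replicates and was repeated in 3 independent experiments.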

[2] = Dark toxicity against human MCF7 cells assessed as decrease in cell viability by MTT assay; type: cell-based
Procedure, shortened: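 MCF-7 breast adenocarcinoma cells were incubated with compound without light. Viability was read by MTT colorimetric assay, and IC50 was derived from the concentration–response.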

Escherichia coli [3] = assay: Bactericidal activity against Escherichia coli ATCC 25922 at 2 ug/ml incubated under dark condition; type: ADME, organism-based
Klebsiella pneumoniae [4] = assay: Bactericidal activity against carbapenem-resistant Klebsiella pneumoniae ATCC BAA-2146 at 2 ug/ml incubated under dark condition; type: ADME, organism-based
Acinetobacter baumannii [5] = assay: Bactericidal activity against Acinetobacter baumannii ATCC BAA1797 at 1.25 ug/ml incubated under dark condition; type: ADME, organism-based
Pseudomonas aeruginosa [6] = assay: Bactericidal activity against Pseudomonas aeruginosa ATCC BAA-2114 at 2 ug/ml incubated under dark condition; type: ADME, organism-based
Staphylococcus aureus [7] = assay: Disruption of cell membrane in methicillin-resistant Staphylococcus aureus ATCC BAA-44 incubated under dark condition by scanning electron microscopic method; type: organism-based
Escherichia coli [8] = assay: Bactericidal activity against Escherichia coli ATCC 25922 at 5 uM incubated under dark condition in presence of polymyxin E; type: ADME, organism-based
Staphylococcus aureus [9] = assay: Bactericidal activity against Staphylococcus aureus ATCC 29213 at 1 uM in presence of light; type: functional, organism-based
Acinetobacter baumannii [10] = assay: Bactericidal activity against Acinetobacter baumannii ATCC BAA1797 at 5 uM in presence of light; type: functional, organism-based
Staphylococcus aureus [11] = assay: Disruption of cell membrane in methicillin-resistant Staphylococcus aureus ATCC BAA-44 at 10 uM incubated under dark condition by propidium iodide staining-based assay; type: organism-based
Procedure, shortened: (§2)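 MRSA ATCC BAA-44 cells were treated with compound with or without light, then stained with propidium iodide. Red PI fluorescence marks membrane disruption; green fluorescence comes from the compound. Phenylarsine oxide was the positive control.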

Staphylococcus aureus [12] = assay: Disruption of cell membrane in methicillin-resistant Staphylococcus aureus ATCC BAA-44 in presence of light by scanning electron microscopic method; type: functional, organism-based
Streptococcus mutans [13] = assay: Bactericidal activity against Streptococcus mutans Ward's 85W 2357 at 1 uM incubated under dark condition; type: ADME, organism-based
Procedure, shortened: (§3)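 Bacterial suspensions (about 10^8 CFU/mL) were incubated with the compound at a range of concentrations and kept in the dark, the unirradiated control for a 2 min white-light exposure. Samples were diluted 10-fold, drip-streaked on TSA and incubated overnight at 37 °C. Colonies were counted at the dilution giving 30–300 colonies.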

Streptococcus mutans [14] = assay: Bactericidal activity against Streptococcus mutans Ward's 85W 2357 at 1 uM in presence of light; type: functional, organism-based
Pseudomonas aeruginosa [15] = assay: Bactericidal activity against Pseudomonas aeruginosa ATCC BAA-2114 at 5 uM in presence of light and polymyxin E; type: functional, organism-based
Acinetobacter baumannii [16] = assay: Bactericidal activity against Acinetobacter baumannii ATCC BAA1797 at 5 uM incubated under dark condition; type: ADME, organism-based
Klebsiella pneumoniae [17] = assay: Bactericidal activity against carbapenem-resistant Klebsiella pneumoniae ATCC BAA-2146 at 5 uM incubated under dark condition in presence of polymyxin E; type: ADME, organism-based
Pseudomonas aeruginosa [18] = assay: Bactericidal activity against Pseudomonas aeruginosa ATCC BAA-2114 at 5 uM incubated under dark condition; type: ADME, organism-based
[19] = Induction of singlet oxygen generation at 1210 nm; type: functional
Staphylococcus aureus [20] = assay: Bactericidal activity against methicillin-resistant Staphylococcus aureus ATCC BAA-44 incubated under dark condition and measured after overnight incubation by drip-streak plate method; type: ADME, organism-based; details: in vitro; procedure, shortened: as §1
Enterococcus faecalis [21] = assay: Bactericidal activity against Enterococcus faecalis ATCC 51299 at 1 uM in presence of light; type: functional, organism-based
Staphylococcus aureus [22] = assay: Bactericidal activity against methicillin-resistant Staphylococcus aureus ATCC BAA-44 irradiated with white light for 2 mins and measured after overnight incubation by drip-streak plate method; type: functional, organism-based; procedure, shortened: as §1
Staphylococcus aureus [23] = assay: Bactericidal activity against methicillin-resistant Staphylococcus aureus ATCC BAA1717 at 1 uM in presence of light; type: functional, organism-based
Streptococcus pyogenes [24] = assay: Bactericidal activity against Streptococcus pyogenes ATCC 8133 at 1 uM in presence of light; type: functional, organism-based
Klebsiella pneumoniae [25] = assay: Bactericidal activity against carbapenem-resistant Klebsiella pneumoniae ATCC BAA-2146 at 2 ug/ml in presence of light; type: functional, organism-based
Enterococcus faecalis [26] = assay: Bactericidal activity against Enterococcus faecalis ATCC 51299 at 1 uM incubated under dark condition; type: ADME, organism-based; procedure, shortened: as §3
Staphylococcus aureus [27] = assay: Bactericidal activity against Staphylococcus aureus ATCC 29213 at 1 uM incubated under dark condition; type: ADME, organism-based
Acinetobacter baumannii [28] = assay: Bactericidal activity against Acinetobacter baumannii ATCC BAA1797 at 1.25 ug/ml in presence of light; type: functional, organism-based
Escherichia coli [29] = assay: Bactericidal activity against Escherichia coli ATCC 25922 at 5 uM incubated under dark condition; type: ADME, organism-based
Staphylococcus aureus [30] = assay: Bactericidal activity against methicillin-resistant Staphylococcus aureus ATCC BAA-44 at 0.1 uM irradiated with white light for 2 mins and measured after overnight incubation by drip-streak plate method relative to control; type: functional; procedure, shortened: as §1
Klebsiella pneumoniae [31] = assay: Bactericidal activity against carbapenem-resistant Klebsiella pneumoniae ATCC BAA-2146 at 5 uM in presence of light; type: functional, organism-based
Pseudomonas aeruginosa [32] = assay: Bactericidal activity against Pseudomonas aeruginosa ATCC BAA-2114 at 2 ug/ml in presence of light; type: functional, organism-based
Acinetobacter baumannii [33] = assay: Bactericidal activity against Acinetobacter baumannii ATCC BAA1797 at 5 uM in presence of light and polymyxin E relative to control; type: functional
Escherichia coli [34] = assay: Bactericidal activity against Escherichia coli ATCC 25922 at 2 ug/ml in presence of light; type: functional, organism-based
Pseudomonas aeruginosa [35] = assay: Bactericidal activity against Pseudomonas aeruginosa ATCC BAA-2114 at 5 uM in presence of light; type: functional, organism-based
Klebsiella pneumoniae [36] = assay: Bactericidal activity against carbapenem-resistant Klebsiella pneumoniae ATCC BAA-2146 at 5 uM in presence of light and polymyxin E; type: functional, organism-based
Escherichia coli [37] = assay: Bactericidal activity against Escherichia coli ATCC 25922 at 5 uM in presence of light and polymyxin E relative to control; type: functional
Klebsiella pneumoniae [38] = assay: Bactericidal activity against carbapenem-resistant Klebsiella pneumoniae ATCC BAA-2146 at 5 uM incubated under dark condition; type: ADME, organism-based
Streptococcus pyogenes [39] = assay: Bactericidal activity against Streptococcus pyogenes ATCC 8133 at 1 uM incubated under dark condition; type: ADME, organism-based; procedure, shortened: as §3
Staphylococcus aureus [40] = assay: Bactericidal activity against methicillin-resistant Staphylococcus aureus ATCC BAA-44 at 1 uM irradiated with white light through mask for 2 mins and measured after overnight incubation; type: functional, organism-based
Procedure, shortened: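 MRSA ATCC BAA-44 cells were pre-treated with compound at 1 μM and spread over an agar plate. The plate was irradiated with white light through a mask for 2 min, incubated overnight at 37 °C and photographed to show where colonies grew.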

Staphylococcus aureus [41] = assay: Disruption of cell membrane in methicillin-resistant Staphylococcus aureus ATCC BAA-44 at 10 uM in presence of light by propidium iodide staining-based assay; type: functional, organism-based; procedure, shortened: as §2
Escherichia coli [42] = assay: Bactericidal activity against Escherichia coli ATCC 25922 at 5 uM in presence of light; type: functional, organism-based
Staphylococcus aureus [43] = assay: Bactericidal activity against methicillin-resistant Staphylococcus aureus ATCC BAA-44 at 30 nM irradiated with white light for 2 mins and measured after overnight incubation by drip-streak plate method relative to control; type: functional; procedure, shortened: as §1
[44] = Induction of singlet oxygen generation at 1285 nm at 10 uM; type: functional

Compound: Fc1ccc(/C=C/c2[nH]c3ccccc3c2/C=C/c2ccc(F)cc2)cc1
- Activity (Staphylococcus aureus [1]): inactive

Compound: CN(C)[C@@H]1C(O)=C(C(N)=O)C(=O)[C@@]2(O)C(O)=C3C(=O)c4c(O)cccc4[C@@](C)(O)[C@H]3C[C@@H]12 [TETRACYCLINE]
- IC50 [2]: 41.6 µM

Compound: Clc1ccccc1/C=C/c1[nH]c2ccccc2c1/C=C/c1ccccc1Cl
- Activity (Staphylococcus aureus [1]): Active

Compound: COLISTIN
- Activity (Escherichia coli [3]): Non-Toxic
- Activity (Klebsiella pneumoniae [4]): Non-Toxic
- Activity (Acinetobacter baumannii [5]): Non-Toxic
- Activity (Pseudomonas aeruginosa [6]): Non-Toxic

Compound: COc1ccc(/C=C/c2[nH]c3ccccc3c2/C=C/c2ccc(OC)cc2)cc1
- Activity (Staphylococcus aureus [1]): inactive

Compound: Clc1ccc(/C=C/c2[nH]c3ccccc3c2/C=C/c2ccc(Cl)cc2)cc1
- Activity (Staphylococcus aureus [7]): Non-Toxic
- Activity (Escherichia coli [8]): Toxic
- Activity (Staphylococcus aureus [9]): Active
- Activity (Acinetobacter baumannii [10]): inactive
- Activity (Staphylococcus aureus [11]): Non-Toxic
- Activity (Staphylococcus aureus [12]): Active
- Activity (Streptococcus mutans [13]): Non-Toxic
- Activity (Streptococcus mutans [14]): Active
- Activity (Pseudomonas aeruginosa [15]): Active
- Activity (Acinetobacter baumannii [16]): Non-Toxic
- Activity (Klebsiella pneumoniae [17]): Toxic
- Activity (Pseudomonas aeruginosa [18]): Non-Toxic
- Activity [19]: Dose-dependent effect
- IC50 [2]: 47 µM
- Activity (Staphylococcus aureus [20]): Dose-dependent effect
- Activity (Enterococcus faecalis [21]): Active
- Activity (Staphylococcus aureus [22]): Dose-dependent effect
- Activity (Staphylococcus aureus [23]): Active
- Activity (Streptococcus pyogenes [24]): Active
- Activity (Klebsiella pneumoniae [25]): inactive
- Activity (Enterococcus faecalis [26]): Non-Toxic
- Activity (Staphylococcus aureus [27]): Non-Toxic
- Activity (Acinetobacter baumannii [28]): inactive
- Activity (Escherichia coli [29]): Non-Toxic
- Activity (Staphylococcus aureus [30]): 5 deltalog10CFU/ml
- Activity (Klebsiella pneumoniae [31]): inactive
- Activity (Pseudomonas aeruginosa [32]): inactive
- Activity (Acinetobacter baumannii [33]): 7 deltalog10CFU/ml
- Activity (Escherichia coli [34]): inactive
- Activity (Pseudomonas aeruginosa [35]): inactive
- Activity (Klebsiella pneumoniae [36]): Active
- Activity (Escherichia coli [37]): 7 deltalog10CFU/ml
- Activity (Klebsiella pneumoniae [38]): Non-Toxic
- Activity (Streptococcus pyogenes [39]): Non-Toxic
- Activity (Staphylococcus aureus [40]): Active
- Activity (Staphylococcus aureus [41]): Active
- Activity (Escherichia coli [42]): inactive

Compound: CCn1cc(C(=O)O)c(=O)c2cc(F)c(N3CCNCC3)cc21 [NORFLOXACIN]
- IC50 [2]: 13.8 µM

Compound: Clc1cccc(/C=C/c2[nH]c3ccccc3c2/C=C/c2cccc(Cl)c2)c1
- Activity (Staphylococcus aureus [1]): inactive

Compound: C(=C\c1[nH]c2ccccc2c1/C=C/c1ccccc1)/c1ccccc1
- fold change (FC) (Staphylococcus aureus [43]): 5

Compound: O=C1OC2(c3cc(I)c(O)c(I)c3Oc3c2cc(I)c(O)c3I)c2c(Cl)c(Cl)c(Cl)c(Cl)c21
- Activity [44]: Active
